According to the M2OR odorant receptor database:
Positions count from the first letter of the chain named.

Key:
Conditions in all cases: stereoisomer not certain
O51F1 [1] = test system: T1, O51F1
T1 sequence (whole entry): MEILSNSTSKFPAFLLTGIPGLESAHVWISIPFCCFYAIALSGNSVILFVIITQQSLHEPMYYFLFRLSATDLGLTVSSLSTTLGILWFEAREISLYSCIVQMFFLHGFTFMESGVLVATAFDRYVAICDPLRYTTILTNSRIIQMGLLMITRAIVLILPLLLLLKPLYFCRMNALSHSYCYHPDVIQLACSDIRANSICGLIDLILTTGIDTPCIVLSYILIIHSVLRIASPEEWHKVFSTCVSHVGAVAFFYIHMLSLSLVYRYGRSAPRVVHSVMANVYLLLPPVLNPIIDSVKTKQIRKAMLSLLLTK
Method in brief: (§1)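 Each entry records the cell line, G-protein, co-transfected protein and tags used. Methods varied with the source, often transient luciferase assays in mammalian cell lines. A receptor–molecule pair is called responsive (active) if the original authors judged its signal statistically different from baseline and non-responsive (inactive) otherwise.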

O51F1 [2] = test system: T2, O51F1; remark: listed apart in the source
T2 sequence (whole entry): T1 sequence (whole entry) with A13T
Method in brief: as §1

O51J1 = test system: O51J1
Chain of O51J1 (as listed by the source): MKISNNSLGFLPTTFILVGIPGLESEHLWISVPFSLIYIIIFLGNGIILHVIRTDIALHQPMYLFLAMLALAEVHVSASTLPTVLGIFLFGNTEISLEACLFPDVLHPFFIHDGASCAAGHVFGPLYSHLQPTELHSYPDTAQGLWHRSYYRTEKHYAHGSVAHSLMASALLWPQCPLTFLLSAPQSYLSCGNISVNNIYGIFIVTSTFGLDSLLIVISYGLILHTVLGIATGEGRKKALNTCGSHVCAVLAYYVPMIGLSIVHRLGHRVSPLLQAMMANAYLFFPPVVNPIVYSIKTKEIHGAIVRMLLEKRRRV
Method in brief: as §1

O51F2 Y341S = test system: T3, O51F2 Y341S
T3 sequence (whole entry): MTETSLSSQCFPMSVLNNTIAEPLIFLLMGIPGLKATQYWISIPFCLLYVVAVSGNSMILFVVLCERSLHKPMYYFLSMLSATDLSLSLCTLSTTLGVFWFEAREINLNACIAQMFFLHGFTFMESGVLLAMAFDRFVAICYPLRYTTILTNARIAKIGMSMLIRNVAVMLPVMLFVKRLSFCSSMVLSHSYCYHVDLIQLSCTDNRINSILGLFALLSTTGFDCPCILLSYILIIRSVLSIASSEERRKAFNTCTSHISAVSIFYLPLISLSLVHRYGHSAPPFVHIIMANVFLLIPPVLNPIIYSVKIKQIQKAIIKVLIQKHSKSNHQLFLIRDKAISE
Method in brief: as §1

O51G1 = test system: T4, O51G1
T4 sequence (whole entry): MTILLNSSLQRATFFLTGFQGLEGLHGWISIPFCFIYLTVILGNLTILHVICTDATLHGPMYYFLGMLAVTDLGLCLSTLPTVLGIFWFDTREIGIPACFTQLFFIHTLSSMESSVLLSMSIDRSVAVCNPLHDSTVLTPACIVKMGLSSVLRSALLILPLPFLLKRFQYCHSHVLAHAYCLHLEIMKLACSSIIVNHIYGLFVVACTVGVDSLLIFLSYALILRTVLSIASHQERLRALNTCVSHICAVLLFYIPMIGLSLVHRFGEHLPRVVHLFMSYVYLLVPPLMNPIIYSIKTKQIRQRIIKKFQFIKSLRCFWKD
Method in brief: as §1

O51I1 V164L = test system: T5, O51I1 V164L
T5 sequence (whole entry): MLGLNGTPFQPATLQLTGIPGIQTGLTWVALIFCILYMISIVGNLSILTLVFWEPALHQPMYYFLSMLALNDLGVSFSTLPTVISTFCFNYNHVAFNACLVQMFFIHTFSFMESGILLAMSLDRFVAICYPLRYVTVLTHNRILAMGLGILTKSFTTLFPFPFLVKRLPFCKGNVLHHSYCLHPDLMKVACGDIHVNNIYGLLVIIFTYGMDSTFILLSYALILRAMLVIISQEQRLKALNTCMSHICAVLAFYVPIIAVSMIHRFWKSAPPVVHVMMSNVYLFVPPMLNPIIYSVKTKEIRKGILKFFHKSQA
Method in brief: as §1

O51J1 R75H I202V = test system: T6, O51J1 R75H I202V
T6 sequence (whole entry): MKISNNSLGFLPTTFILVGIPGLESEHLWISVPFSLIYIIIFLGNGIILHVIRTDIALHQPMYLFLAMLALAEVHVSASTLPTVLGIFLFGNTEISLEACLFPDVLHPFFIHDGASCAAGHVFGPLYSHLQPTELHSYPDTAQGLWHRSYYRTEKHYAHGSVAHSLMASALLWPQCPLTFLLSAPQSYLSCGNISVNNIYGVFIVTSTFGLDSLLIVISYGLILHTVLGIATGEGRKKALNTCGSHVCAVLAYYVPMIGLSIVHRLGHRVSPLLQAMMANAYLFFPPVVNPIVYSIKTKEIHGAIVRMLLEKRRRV
Method in brief: as §1

O51L1 = test system: T7, O51L1
T7 sequence (whole entry): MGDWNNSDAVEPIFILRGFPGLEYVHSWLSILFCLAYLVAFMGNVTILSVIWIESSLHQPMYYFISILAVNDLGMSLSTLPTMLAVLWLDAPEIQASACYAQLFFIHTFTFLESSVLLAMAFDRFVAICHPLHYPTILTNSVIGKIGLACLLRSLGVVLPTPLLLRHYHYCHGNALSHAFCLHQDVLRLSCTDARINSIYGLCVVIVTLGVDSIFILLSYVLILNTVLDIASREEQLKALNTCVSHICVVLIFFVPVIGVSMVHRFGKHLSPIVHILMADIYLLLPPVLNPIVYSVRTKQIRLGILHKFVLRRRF
Method in brief: as §1

O51T1 = test system: T8, O51T1
T8 sequence (whole entry): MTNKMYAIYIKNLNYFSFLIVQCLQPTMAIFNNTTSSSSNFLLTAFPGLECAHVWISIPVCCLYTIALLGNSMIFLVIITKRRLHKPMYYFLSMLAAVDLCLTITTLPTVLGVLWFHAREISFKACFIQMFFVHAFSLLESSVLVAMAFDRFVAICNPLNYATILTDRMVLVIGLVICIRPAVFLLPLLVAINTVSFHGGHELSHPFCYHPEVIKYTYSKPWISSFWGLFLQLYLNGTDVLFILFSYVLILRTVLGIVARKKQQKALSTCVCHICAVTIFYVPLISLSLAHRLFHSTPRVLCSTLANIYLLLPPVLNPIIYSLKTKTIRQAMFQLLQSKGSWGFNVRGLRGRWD
Method in brief: as §1

O51V1 L36F N51T G96W = test system: T9, O51V1 L36F N51T G96W
T9 sequence (whole entry): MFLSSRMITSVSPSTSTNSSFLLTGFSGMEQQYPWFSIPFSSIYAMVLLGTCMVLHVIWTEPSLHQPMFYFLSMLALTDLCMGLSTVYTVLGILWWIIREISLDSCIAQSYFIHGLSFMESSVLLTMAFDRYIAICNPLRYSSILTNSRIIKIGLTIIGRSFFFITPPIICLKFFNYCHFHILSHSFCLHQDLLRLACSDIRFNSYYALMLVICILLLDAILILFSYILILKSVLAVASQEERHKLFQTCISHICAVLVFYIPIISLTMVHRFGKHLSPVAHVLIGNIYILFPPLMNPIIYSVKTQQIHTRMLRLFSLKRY
Method in brief: as §1

Measured: odorant receptor agonist call

C=C(C)C1CCC(C)C(=O)C1 (stereo not drawn)
inactive: O51F1 [1] | O51F1 [2]

CCCC(C)=CC(=O)O
inactive: O51J1

CCC1OC(=O)C(O)=C1C (stereo not drawn)
not listed: O51J1
inactive: all other assays above

CC1=C(O)C(=O)OC1C (stereo not drawn)
not listed: O51J1
inactive: all other assays above

CC1=C(O)C(=O)C(C)O1 (stereo not drawn)
not listed: O51J1
inactive: all other assays above

CCCCCCC=CCCC=O
not listed: O51F1 [2] | O51J1 | O51T1
inactive: all other assays above

CCC1OC(C)=C(O)C1=O (stereo not drawn)
not listed: O51J1
inactive: all other assays above

CC1=NC(C)C(C)S1 (stereo not drawn)
not listed: O51J1
inactive: all other assays above

CCCC(S)CCOC(C)=O (stereo not drawn)
not listed: O51J1
inactive: all other assays above

Cc1cnc(C)c(C)n1
not listed: O51J1
inactive: all other assays above
